This note sets out measurements from ChEMBL document CHEMBL2010720, “Synthesis and evaluation of ursolic acid derivatives as potent cytotoxic agents” (Bioorg Med Chem Lett, 2012).

SMILES strings stand for the structures.

The IC50 is the concentration at which inhibition is half-maximal. Read a high IC50 as weaker potency in that assay.

For test [1], the system named is PC-3. Description: Cytotoxicity against human PC3 cells after 48 hrs by MTT assay. The format is functional, cell-based. Particulars: PC-3, 48 h. The procedure, abridged:
(§1)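 Cells seeded at 1×10^4 per well and treated 24 h later for 48 h at 10, 20, 40, 60, 80 and 100 µM, each in six wells. Compounds came from 20 mM DMSO stocks diluted in medium; the vehicle control matched the DMSO of the top dose. MTT was added for 4 h, formazan dissolved in DMSO and read at 570 nm. IC50 was taken as the concentration giving 50% growth inhibition.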
(Formazan colour is commonly taken as a measure of viable cells.)

For test [2], the system named is HepG2. Put plainly: Cytotoxicity against human HepG2 cells after 48 hrs by MTT assay. Type of test: functional, cell-based. Conditions: HepG2, 48 h. The procedure, abridged: as §1
In test [3] the test system is AGS. Description: Cytotoxicity against human AGS cells after 48 hrs by MTT assay. Type of test: functional, cell-based. The procedure, abridged: as §1
The test system of test [4] is HT-29. Put plainly: Cytotoxicity against human HT-29 cells after 48 hrs by MTT assay. Type of test: functional, cell-based. Particulars: HT-29, 48 h. The procedure, abridged: as §1
Test [5] concerns AGS. Description: Cell cycle arrest in human AGS cells assessed as accumulation at G2/M phase cells at 10 uM after 48 hrs by flow cytometry (reference value: 35.37 +/- 3.73%). The format is functional.
The test system of test [6] is AGS. Put plainly: Cell cycle arrest in human AGS cells assessed as accumulation at S phase cells at 10 uM after 48 hrs by flow cytometry (reference value: 36.56 +/- 0.36%). The format is functional. On the technique in general: In flow cytometry, cells or beads pass a laser one at a time.
The subject of test [7] is AGS. Description: Cell cycle arrest in human AGS cells assessed as accumulation at G0/G1 phase cells at 10 uM after 48 hrs by flow cytometry (reference value: 28.07 +/- 3.52%). Type of test: functional.
Test [8] relates to AGS. Put plainly: Cell cycle arrest in human AGS cells assessed as accumulation at sub-G0/G1 phase cells at 10 uM after 48 hrs by flow cytometry (reference value: 1.56 +/- 0.20%). Type of test: functional.
The subject of test [9] is AGS. Description: Induction of apoptosis in human AGS cells assessed as late apoptotic cells at 5 uM after 24 hrs by annexin-V/PI staining-based flow cytometric analysis (reference value: 2.5%). Type of test: functional.
The subject of test [10] is AGS. Description: Induction of apoptosis in human AGS cells assessed as viable cells at 10 uM after 24 hrs by annexin-V/PI staining-based flow cytometric analysis (reference value: 95.5%). Conditions: read-out: Activity. Type of test: functional.
For test [11], the system named is AGS. Put plainly: Induction of apoptosis in human AGS cells assessed as early apoptotic cells at 10 uM after 24 hrs by annexin-V/PI staining-based flow cytometric analysis (reference value: 1.9%). Type of test: functional.
Test [12] has as its system AGS. Put plainly: Induction of apoptosis in human AGS cells assessed as early apoptotic cells at 5 uM after 24 hrs by annexin-V/PI staining-based flow cytometric analysis (reference value: 1.9%). Type of test: functional.
Test [13] relates to AGS. Put plainly: Induction of apoptosis in human AGS cells assessed as viable cells at 20 uM after 24 hrs by annexin-V/PI staining-based flow cytometric analysis (reference value: 95.5%). The format is functional. Conditions: read-out: Activity.
Test [14] has as its system AGS. Put plainly: Induction of apoptosis in human AGS cells assessed as late apoptotic cells at 10 uM after 24 hrs by annexin-V/PI staining-based flow cytometric analysis (reference value: 2.5%). Type of test: functional.
Test [15] has as its system AGS. Description: Induction of apoptosis in human AGS cells assessed as necrotic cells at 5 uM after 24 hrs by annexin-V/PI staining-based flow cytometric analysis (reference value: 0.1%). The format is functional.
Test [16] has as its system AGS. Description: Induction of apoptosis in human AGS cells assessed as early apoptotic cells at 20 uM after 24 hrs by annexin-V/PI staining-based flow cytometric analysis (reference value: 1.9%). Type of test: functional.
Test [17] has as its system AGS. Put plainly: Induction of apoptosis in human AGS cells assessed as necrotic cells at 20 uM after 24 hrs by annexin-V/PI staining-based flow cytometric analysis (reference value: 0.1%). The format is functional.
Test [18] relates to AGS. Description: Induction of apoptosis in human AGS cells assessed as necrotic cells at 10 uM after 24 hrs by annexin-V/PI staining-based flow cytometric analysis (reference value: 0.1%). Type of test: functional.
Test [19] deals with AGS. Description: Induction of apoptosis in human AGS cells assessed as late apoptotic cells at 20 uM after 24 hrs by annexin-V/PI staining-based flow cytometric analysis (reference value: 2.5%). Type of test: functional.
The test system of test [20] is AGS. Description: Induction of apoptosis in human AGS cells assessed as viable cells at 5 uM after 24 hrs by annexin-V/PI staining-based flow cytometric analysis (reference value: 95.5%). The format is functional. Conditions: read-out: Activity.
Test [21] concerns AGS. Description: Cell cycle arrest in human AGS cells assessed as accumulation at sub-G0/G1 phase at 20.6 uM after 48 hrs by flow cytometry (reference value: 1.56 +/- 0.20%). Type of test: functional.
The test system of test [22] is AGS. Put plainly: Cell cycle arrest in human AGS cells assessed as accumulation at S phase cells at 20.6 uM after 48 hrs by flow cytometry (reference value: 36.56 +/- 0.36%). The format is functional.
The test system of test [23] is AGS. Description: Cell cycle arrest in human AGS cells assessed as accumulation at G2/M phase cells at 20.6 uM after 48 hrs by flow cytometry (reference value: 35.37 +/- 3.73%). The format is functional.
The subject of test [24] is AGS. Put plainly: Cell cycle arrest in human AGS cells assessed as accumulation at G0/G1 phase cells at 20.6 uM after 48 hrs by flow cytometry (reference value: 28.07 +/- 3.52%). The format is functional.

Regarding `CC(=O)O[C@H]1CC[C@]2(C)[C@H]3CC=C4[C@@H]5[C@@H](C)[C@H](C)CC[C@]5(C(=O)NCCNC(=O)CN)CC[C@@]4(C)[C@]3(C)CC[C@H]2C1(C)C`, the IC50 is 14.3 µM in test [1], 15.5 µM in test [2], under 10 µM in test [3] and 20.2 µM in test [4]. Further, the Activity in [5] is reported as 37.66%; in test [6], 25.37%; in test [7] it was 36.97%; in [8], 75.45%.

On to `CSCC[C@H](N)C(=O)NCCNC(=O)[C@]12CC[C@@H](C)[C@H](C)[C@H]1C1=CC[C@@H]3[C@@]4(C)CC[C@H](OC(C)=O)C(C)(C)[C@@H]4CC[C@@]3(C)[C@]1(C)CC2`, for which the IC50 in test [1], in test [2], in [3] and in test [4] was under 10 µM in each case. The Activity in test [5] is listed as 45.03%; in test [6] it was 0%; in test [7] it was 54.97%; in test [8], 82.38%.

Take `C[C@H]1[C@H](C)CC[C@]2(C(=O)NCCNC(=O)CN)CC[C@]3(C)C(=CC[C@@H]4[C@@]5(C)CC[C@H](O)C(C)(C)[C@@H]5CC[C@]43C)[C@H]12`: the IC50 in test [1] was 19.6 µM; in test [3], 10.2 µM. The Activity in test [5] is recorded as 71.45%; in test [6], 11.23%; in test [7], 17.72%; in [8], 44.69%.

Regarding `CSCC[C@H](N)C(=O)NCCNC(=O)[C@]12CC[C@@H](C)[C@H](C)[C@H]1C1=CC[C@@H]3[C@@]4(C)CC[C@H](O)C(C)(C)[C@@H]4CC[C@@]3(C)[C@]1(C)CC2`, the IC50 was under 10 µM in test [1], 16 µM in test [2] and under 10 µM in test [3]. Further, the Activity in [5] was determined as 68.65%; in test [6] it was 18.46%; in [7] it was 12.9%; in [8] it was 50.03%.

`C[C@H]1[C@H](C)CC[C@]2(C(=O)NCCN)CC[C@]3(C)C(=CC[C@@H]4[C@@]5(C)CC[C@H](O)C(C)(C)[C@@H]5CC[C@]43C)[C@H]12`: the IC50 is under 10 µM in test [1], 21.3 µM in test [2], 11.4 µM in test [3] and 14.3 µM in test [4]. Also, the Activity was determined as 6.1% in [9]; 27.7% in [11]; 8.9% in test [12]; 11.8% in test [14]; 0.2% in test [15]; 2.51% in [5]. In addition, the Activity in test [16] stood at 68.6%; in test [17] it was 0.5%; in test [18], 0.7%; in test [6], 66.66%; in [19] it was 17.2%; in test [7], 30.83%. Besides, the Activity in [8] is 92.64%. In addition, the viability at 10 µM in test [10] turned out to be 59.9%. The viability at 20 µM in [13] was 13.7%. Besides, the viability at 5 µM in test [20] was 84.7%.

For the molecule `CC(=O)O[C@H]1CC[C@]2(C)[C@H]3CC=C4[C@@H]5[C@@H](C)[C@H](C)CC[C@]5(C(=O)NCCNC(=O)[C@@H](N)Cc5ccccc5)CC[C@@]4(C)[C@]3(C)CC[C@H]2C1(C)C`, the half-inhibitory concentration (IC50) in [1], in test [2], in test [3] and in test [4] was under 10 µM each time. Besides, the Activity is 35.31% in test [5], 2.06% in test [6], 63.49% in test [7] and 87.64% in test [8].

For `C[C@H]1[C@H](C)CC[C@]2(C(=O)NC(CCC(=O)O)C(=O)O)CC[C@]3(C)C(=CC[C@@H]4[C@@]5(C)CC[C@H](O)C(C)(C)[C@@H]5CC[C@]43C)[C@H]12` (stereo not given in full), the IC50 in test [1], in [2], in test [3] and in test [4] was over 100 µM each time.

In the case of `C[C@H]1[C@H](C)CC[C@]2(C(=O)O)CC[C@]3(C)C(=CC[C@@H]4[C@@]5(C)CC[C@H](O)C(C)(C)[C@@H]5CC[C@]43C)[C@H]12` [URSOLIC ACID], the half-inhibitory concentration (IC50) turned out to be 22.3 µM in [1], 53.4 µM in test [2], 20.6 µM in test [3] and 25.3 µM in [4]. The Activity in test [21] was 86.53%; in [22] it was 14.64%; in [23] it was 52.16%; in test [24], 33.2%.

Take `CC(=O)O[C@H]1CC[C@]2(C)[C@H]3CC=C4[C@@H]5[C@@H](C)[C@H](C)CC[C@]5(C(=O)NCCN)CC[C@@]4(C)[C@]3(C)CC[C@H]2C1(C)C`: the IC50 is under 10 µM in test [1], 12.4 µM in test [2], under 10 µM in test [3] and under 10 µM in test [4]. Besides, the Activity in test [5] amounted to 46.72%; in [6], 1.42%; in test [7] it was 51.86%; in [8] it was 88.3%.

In the case of `CC(=O)O[C@H]1C(=O)[C@@]2(C)[C@H]([C@H](OC(=O)c3ccccc3)[C@]3(O)C[C@H](OC(=O)[C@H](O)[C@@H](NC(=O)c4ccccc4)c4ccccc4)C(C)=C1C3(C)C)[C@]1(OC(C)=O)CO[C@@H]1C[C@@H]2O` [PACLITAXEL], the IC50 in [1] is 57.2 µM; in test [2], 30.7 µM; in test [3] it was under 10 µM; in test [4], under 10 µM. In addition, the Activity in test [5] is reported as 86.18%; in test [6] it was 7.9%; in test [7] it was 5.92%; in test [8] it was 70.41%.

Turning to `C[C@H]1[C@H](C)CC[C@]2(C(=O)NC(CC(=O)O)C(=O)O)CC[C@]3(C)C(=CC[C@@H]4[C@@]5(C)CC[C@H](O)C(C)(C)[C@@H]5CC[C@]43C)[C@H]12` (stereo not given in full), the IC50 in test [1], in test [2], in [3] and in [4] was over 100 µM each time.

With `C[C@H]1[C@H](C)CC[C@]2(C(=O)NCCNC(=O)[C@@H](N)Cc3ccccc3)CC[C@]3(C)C(=CC[C@@H]4[C@@]5(C)CC[C@H](O)C(C)(C)[C@@H]5CC[C@]43C)[C@H]12`, the IC50 in test [1] and in [3] was under 10 µM throughout. Also, the Activity in [5] turned out to be 45.59%; in test [6], 11.79%; in test [7], 42.62%; in test [8] it was 47.73%.
